From ChEMBL document CHEMBL1146368, “Development of selective inhibitors for anti-apoptotic Bcl-2 proteins from BHI-1” (Bioorg Med Chem, 2007)
pKi: −log10 of the molar value.

Key:
[1] = target: Apoptosis regulator Bcl-2 (Homo sapiens, UniProt P10415); assay: Displacement of Flu-Bak peptide from recombinant antiapoptotic Bcl2 protein by fluorescence polarization assay
Outline: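 Recombinant Ni-NTA-purified proteins from E. coli ER2566 (Bcl-2 lacking transmembrane domain). This is added to compound from 3-fold DMSO stocks (0.014–10 mM), incubated 1 h at 23 °C, and polarization read. Peptide-only background is subtracted. Ki is from the Wang equation; triplicates, run twice.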

[2] = Displacement of Flu-Bak peptide from recombinant antiapoptotic Bcl-XL protein by fluorescence polarization assay; set-up: species or system Homo sapiens
Outline: (§1)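 Recombinant Ni-NTA-purified proteins from E. coli ER2566 (Bcl-2 lacking transmembrane domain). Oregon Green-labelled Bak BH3 peptide (50 nM in premix) is preincubated 1 h at 23 °C with protein for 60% complex (Bcl-2 1000 nM, Bcl-XL 880 nM, Bcl-w 1200 nM) in PBS pH 7.0 with 1 mM DTT. This is added to compound from 3-fold DMSO stocks (0.014–10 mM), incubated 1 h at 23 °C, and polarization read. Peptide-only background is subtracted. Ki is from the Wang equation; triplicates, run twice.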

[3] = target: T1, Bcl-2-like protein 2 (Homo sapiens, UniProt Q92843); assay: Displacement of Flu-Bak peptide from recombinant antiapoptotic Bcl-w protein by fluorescence polarization assay; outline: as §1
T1 sequence (Q92843 whole entry): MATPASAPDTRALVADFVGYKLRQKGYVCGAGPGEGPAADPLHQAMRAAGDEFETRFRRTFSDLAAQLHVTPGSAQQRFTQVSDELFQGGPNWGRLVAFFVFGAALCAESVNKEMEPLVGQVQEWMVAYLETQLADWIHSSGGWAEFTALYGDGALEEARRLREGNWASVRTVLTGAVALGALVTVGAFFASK

[4] = organism: Homo sapiens; assay: Selectivity for recombinant Bcl2 protein over recombinant Bcl-w protein
[5] = organism: Homo sapiens; assay: Selectivity for recombinant Bcl2 protein over recombinant Bcl-XL protein
[6] = organism: Homo sapiens; assay: Selectivity for recombinant Bcl-XL protein over recombinant Bcl-2 protein
[7] = organism: Homo sapiens; assay: Selectivity for recombinant Bcl-w protein over recombinant Bcl-XL protein

Sequence of Apoptosis regulator Bcl-2 (P10415 whole entry, the tested form may be a part): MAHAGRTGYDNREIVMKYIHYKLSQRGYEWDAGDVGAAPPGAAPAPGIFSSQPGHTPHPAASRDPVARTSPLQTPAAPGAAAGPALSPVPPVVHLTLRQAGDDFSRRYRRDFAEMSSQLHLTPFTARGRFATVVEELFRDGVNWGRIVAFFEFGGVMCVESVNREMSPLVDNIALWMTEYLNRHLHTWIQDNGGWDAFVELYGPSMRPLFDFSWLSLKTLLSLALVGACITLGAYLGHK

| SMILES | pKi [1] | pKi [2] | pKi [3] | Ratio Ki [4] | Ratio Ki [5] | Ratio Ki [6] | Ratio Ki [7] |
| --- | --- | --- | --- | --- | --- | --- | --- |
| CSCC[C@@H](C(=O)O)N1C(=O)/C(=C/c2ccc(Br)cc2)SC1=S | 4.16 | 3.87 | 4.06 | 1.26 |  |  |  |
| C=CCOC(=O)[C@H](C)N1C(=O)/C(=C/c2ccc(Br)cc2)SC1=S | 3.72 | 3.57 | < 3.00 |  | 1.4 |  |  |
| Cc1cc2c(C(C)C)c(O)c(O)c(C=O)c2c(O)c1-c1c(C)cc2c(C(C)C)c(O)c(O)c(C=O)c2c1O [GOSSYPOL] |  | 4.61 | 4.75 |  |  |  |  |
| C/C(=C1/SC(=S)N([C@@H](CC(C)C)C(=O)O)C1=O)c1ccccc1 | 4.67 | 3.89 | 4.23 | 2.74 |  |  |  |
| O=C(O)[C@H](Cc1ccccc1)N1C(=O)/C(=C/c2ccc(Br)cc2)SC1=S | 4.85 | 5.27 | 4.67 |  |  | 2.65 |  |
| C=CCOC(=O)[C@H](Cc1ccccc1)N1C(=O)/C(=C/c2ccc(Br)cc2)SC1=S | < 3.00 | 3.61 | 4.25 |  |  |  | 4.29 |
| CCC/C(=C1/SC(=S)N([C@@H](Cc2ccccc2)C(=O)O)C1=O)c1ccccc1 | 4.92 | 4.55 | 4.39 |  | 2.33 |  |  |
| O=C(O)[C@H](Cc1c[nH]c2ccccc12)N1C(=O)/C(=C/c2ccc(Br)cc2)SC1=S | 5.55 | 4.48 | 4.27 |  | 11.5 |  |  |
| CCCC[C@H]1C(=O)O[C@H](C)[C@H](NC(=O)c2cccc(NC=O)c2O)C(=O)O[C@@H](C)[C@@H]1OC(=O)CC(C)C [ANTIMYCIN A3] | 3.91 |  | 3.90 |  |  |  |  |
| CC(C)C[C@@H](C(=O)O)N1C(=O)/C(=C/c2ccc(Br)cc2)SC1=S | 5.13 | 5.52 | 4.51 |  |  | 2.48 |  |
| O=C(O)CC[C@@H](C(=O)O)N1C(=O)/C(=C/c2ccc(Br)cc2)SC1=S | 3.49 | 3.07 | 3.21 | 1.91 |  |  |  |
| C[C@@H](C(=O)O)N1C(=O)/C(=C/c2ccc(Br)cc2)SC1=S | 3.94 | 3.43 | 3.61 | 2.11 |  |  |  |
| C=CCOC(=O)[C@H](Cc1ccccc1)N1C(=O)C(=C(c2ccccc2)c2ccccc2)SC1=S | 3.59 | 3.75 | 3.94 |  |  |  | 1.52 |
| CC(C)C[C@@H](C(=O)O)N1C(=O)C(=C(c2ccccc2)c2ccccc2)SC1=S | 4.24 | 4.16 | 4.21 | 1.07 |  |  |  |
| CCC/C(=C1/SC(=S)N([C@@H](CC(C)C)C(=O)O)C1=O)c1ccccc1 | 4.87 | 4.38 | 4.62 | 1.79 |  |  |  |
| CC(C)C(C(=O)O)N1C(=O)/C(=C\c2ccc(Br)cc2)SC1=S (stereo unspecified) | 4.36 | 3.88 | 3.91 | 2.85 |  |  |  |
| C[C@@H](C(=O)N1CCOCC1)N1C(=O)/C(=C/c2ccc(Br)cc2)SC1=S | 4.15 | 3.64 | 3.84 | 2.01 |  |  |  |
| CC(C)C[C@@H](C(=O)O)N1C(=O)/C(=C(\c2ccccc2)c2ccc(-c3ccccc3)cc2)SC1=S | 5.71 | 5.06 | 5.16 | 3.58 |  |  |  |
| COc1ccc2c(c[n+](C)c3c4cc5c(cc4ccc23)OCO5)c1OC [CHELERYTHRINE CHLORIDE] | 3.77 | 4.02 | 3.97 |  |  |  |  |
